PAFAH1B2 FP inh – PAFAH1B2 enzyme inhibitors, primary screen, biochemical, fluorescence polarization, human | inhibition, % at 3.39 µM | actives 1.2% (n = 340,000) | recombinant PAFAH1B2, FP-rhodamine activity probe;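 active = inhibition above the mean of all tested compounds plus 3 SD, cut at about 24% in these data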;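 also: 0% = enzyme with DMSO and 100% = wells lacking PAFAH1B2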
Target sequence (P68402 whole entry, looked up): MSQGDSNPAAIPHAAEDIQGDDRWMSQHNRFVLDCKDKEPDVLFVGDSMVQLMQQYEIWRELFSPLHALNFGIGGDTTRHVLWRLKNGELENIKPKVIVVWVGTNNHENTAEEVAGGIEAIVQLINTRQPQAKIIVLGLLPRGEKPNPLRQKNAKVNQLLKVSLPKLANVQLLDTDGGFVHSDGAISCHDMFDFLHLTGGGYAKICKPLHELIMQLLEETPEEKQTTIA
PAFAH1B3 FP inh – PAFAH1B3 enzyme inhibitors, primary screen, biochemical, fluorescence polarization, human. inhibition, % at 3.39 µM. actives 0.28% (n = 340,000). Platelet-activating factor acetylhydrolase IB subunit alpha1 (Homo sapiens), Q15102. recombinant PAFAH1B3, FP-rhodamine probe;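 active = inhibition above the screen-wide average of all tested compounds plus 3 SD, cut at about 25% in these data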;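 also: 0% = enzyme with DMSO only and 100% = wells lacking PAFAH1B3 protein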
Target sequence (Q15102 whole entry, looked up): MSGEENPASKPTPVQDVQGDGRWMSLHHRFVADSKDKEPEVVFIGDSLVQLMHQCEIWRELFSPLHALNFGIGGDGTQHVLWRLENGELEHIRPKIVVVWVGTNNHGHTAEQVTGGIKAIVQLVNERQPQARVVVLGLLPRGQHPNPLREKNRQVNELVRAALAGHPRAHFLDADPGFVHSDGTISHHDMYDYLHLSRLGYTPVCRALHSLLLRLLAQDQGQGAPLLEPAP
ARFGAP1 inhibitor – inhibitors of rat ARFGAP1 GAP activity, primary screen, biochemical, fluorescence polarization, GDP tracer; AID 651572, 2012; ADP-ribosylation factor GTPase-activating protein 1 (Rattus norvegicus), Q62848; actives 0.26% (n = 360,000); Arfgap1-stimulated ARF1 GTP hydrolysis, GDP FP detection; inhibition, % at 16.5 µM;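 active = inhibition above a per-plate limit, mean inhibition of low control wells plus 3 SD, cut at about 25% in these data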;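 also: 0% = DMSO wells with enzyme and 100% = wells lacking Arfgap1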
Target sequence (Q62848 1-136 limits assumed): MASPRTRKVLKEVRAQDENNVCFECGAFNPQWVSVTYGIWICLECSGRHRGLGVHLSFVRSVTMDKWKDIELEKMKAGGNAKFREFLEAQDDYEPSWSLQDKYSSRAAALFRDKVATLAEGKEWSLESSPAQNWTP
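Material – truncated rat Arfgap1 GAP domain · Buffer or medium – HEPES-based buffer, pH 7.5 · Reagent – human ARF1(Δ1-17)-GTP substrate · Dosing – 16.5 µM single point, 1.26% DMSO · Schedule – GTP hydrolysis reaction 2 h at 25 °C · Technique – GDP detection by fluorescence polarization · Benchmarks – No-Arfgap1 wells (100%) versus DMSO full-reaction wells (0%) · Repeats – single replicate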
ASAP1 GAP inh – inhibitors of human ASAP1 ArfGAP activity, primary screen, biochemical, fluorescence polarization; Arf-GAP with SH3 domain, ANK repeat and PH domain-containing protein 1 (Homo sapiens), …; ASAP1-stimulated ARF1 GTP hydrolysis, GDP FP detection; inhibition, % at 16.5 µM; actives 0.19% (n = 360,000); AID 624377, 2012; in the data active = inhibition above about 25%;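 also: 0% = vehicle with enzyme and substrate and 100% = no enzyme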
PAFAH2 inh – PAFAH2 enzyme inhibitors, primary screen, biochemical, fluorescence polarization, human | recombinant PAFAH2, FP-rhodamine activity probe | Platelet-activating factor acetylhydrolase 2, cytoplasmic (Homo sapiens), Q99487 | actives 0.99% (n = 340,000) | inhibition, % at 3.39 µM | AID 492956, 2010;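 active = inhibition above the mean over all tested compounds plus 3 SD, cut at about 30% in these data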;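 also: inhibitors block probe labeling of enzyme so polarization drops; 0% = enzyme with DMSO and 100% = wells lacking PAFAH2 protein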
pPAFAH FP inh – pPAFAH enzyme inhibitors, primary screen, biochemical, fluorescence polarization, human; recombinant pPAFAH, FP-rhodamine probe fluorescence polarization; inhibition, % at 3.39 µM; actives 1.5% (n = 330,000);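 active = inhibition above the mean inhibition across the screen plus 3 SD, cut at about 25% in these data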;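 also: inhibitors block binding of the rhodamine activity-based probe so polarization drops; 0% = enzyme with DMSO and 100% = wells lacking pPAFAH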
PAFAH2 confirm – PAFAH2 enzyme inhibitors, confirmation, biochemical, fluorescence polarization, human; shares compounds with PAFAH2 inh; inhibition, % at 3.39 µM; AID 493030, 2011; recombinant PAFAH2, FP-rhodamine activity probe; actives 65% (n = 2,300);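 active = mean inhibition over three repeats above a set limit taken from the earlier primary screen, cut at about 30% in these data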;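 also: inhibitor blocks binding of rhodamine activity probe so polarization falls; 0% = enzyme with DMSO and 100% = wells lacking PAFAH2 protein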
Active calls of the source: *. Sampled rows, rich in hits. Any-hit rate of the full collection: about 2.8%.

Results for O=C(NC(=S)NNC(=O)c1ccccc1O)c1ccc([N+](=O)[O-])cc1 ?
PAFAH1B2 FP inh: 0; PAFAH1B3 FP inh: 17; ARFGAP1 inhibitor: 2; ASAP1 GAP inh: -16; PAFAH2 inh: 32*; pPAFAH FP inh: 15; PAFAH2 confirm: 11

What do the screens show for `O=C(c1cc(-c2ccc(Cl)cc2Cl)on1)N1CCCC1`?
PAFAH1B2 FP inh: 3; PAFAH1B3 FP inh: 7; ARFGAP1 inhibitor: 3; ASAP1 GAP inh: 2; PAFAH2 inh: 31*; pPAFAH FP inh: 9; PAFAH2 confirm: 26

How did O=C(CNC(=S)N(CCCN1CCOCC1)Cc1cccs1)NCc1ccccc1Cl do in these assays?
PAFAH1B2 FP inh: -1; PAFAH1B3 FP inh: 6; ARFGAP1 inhibitor: 6; ASAP1 GAP inh: -1; PAFAH2 inh: 47*; pPAFAH FP inh: 5; PAFAH2 confirm: 31*

How did Nc1[nH]c(C(=O)c2ccccc2)c(-c2ccccc2C(F)(F)F)c1C(=O)c1cccs1 do in these assays?
ARFGAP1 inhibitor: -9; ASAP1 GAP inh: 3

What do the screens show for `COc1ccc(CN(C(C)=O)c2ccccc2C(=O)O)cc1`?
PAFAH1B2 FP inh: -1; PAFAH1B3 FP inh: 8; ARFGAP1 inhibitor: -8; ASAP1 GAP inh: 8; PAFAH2 inh: 0; pPAFAH FP inh: -2

Results for O=C(NC1CCCCC1)C(c1ccc(C(F)(F)F)cc1)n1c(=O)c(-c2ccco2)nc2ccccc21 (centres undefined) ?
ARFGAP1 inhibitor: -1; ASAP1 GAP inh: 4

How did C=CCn1c(SCC(=O)N(C)C2CCCCC2)nnc1C1CC1 do in these assays?
PAFAH1B2 FP inh: 5; PAFAH1B3 FP inh: 7; ARFGAP1 inhibitor: 11; ASAP1 GAP inh: -2; PAFAH2 inh: 34*; pPAFAH FP inh: 0; PAFAH2 confirm: 25

What do the screens show for `CCNc1ccc(C(=O)OCC(=O)NCc2ccccc2Cl)cc1[N+](=O)[O-]`?
PAFAH1B2 FP inh: 0; PAFAH1B3 FP inh: -7; ARFGAP1 inhibitor: 9; ASAP1 GAP inh: 6; PAFAH2 inh: 47*; pPAFAH FP inh: 0; PAFAH2 confirm: 56*

Results for CCOc1ncccc1C(=O)OCC(=O)Nc1cc(S(=O)(=O)N2CCOCC2)ccc1Cl ?
PAFAH1B2 FP inh: -3; PAFAH1B3 FP inh: 2; ARFGAP1 inhibitor: -1; ASAP1 GAP inh: -1; PAFAH2 inh: 44*; pPAFAH FP inh: 14; PAFAH2 confirm: 39*

What do the screens show for `OCC[C@@H]1C[C@H](O)[C@@H](O)[C@]2(OCc3cc(C(F)(F)F)ccc32)O1`?
ARFGAP1 inhibitor: 6; ASAP1 GAP inh: 3

How did Cc1noc(C)c1S(=O)(=O)N(C)C[C@H]1OCc2cnnn2CCCC(=O)N([C@@H](C)CO)C[C@H]1C do in these assays?
ARFGAP1 inhibitor: 5; ASAP1 GAP inh: 5

How did S=c1[nH]nc(-c2ccco2)n1/N=C/C=C/c1ccco1 do in these assays?
PAFAH1B2 FP inh: 4; PAFAH1B3 FP inh: 18; ARFGAP1 inhibitor: 1; ASAP1 GAP inh: 1; PAFAH2 inh: 46*; pPAFAH FP inh: 18; PAFAH2 confirm: 0

Results for Cc1ccc(C(=O)NC2CC3CCC(C2)N3C)cc1 (centres undefined) ?
PAFAH1B2 FP inh: 1; PAFAH1B3 FP inh: 9; ARFGAP1 inhibitor: -3; ASAP1 GAP inh: 9; PAFAH2 inh: -2; pPAFAH FP inh: 4

Results for COc1ccc(NC(=O)COC(=O)C2CCCCC2)c([N+](=O)[O-])c1 ?
PAFAH1B2 FP inh: 4; PAFAH1B3 FP inh: 1; ARFGAP1 inhibitor: 7; ASAP1 GAP inh: 0; PAFAH2 inh: 30*; pPAFAH FP inh: 6; PAFAH2 confirm: 20

What do the screens show for `Cc1ccc(F)cc1NC(=O)COC(=O)c1ccc2ncsc2c1`?
PAFAH1B2 FP inh: -8; PAFAH1B3 FP inh: 8; ARFGAP1 inhibitor: -8; ASAP1 GAP inh: 12; PAFAH2 inh: 49*; pPAFAH FP inh: -3; PAFAH2 confirm: 54*

How did O=C(CC12CC3CC(CC(C3)C1)C2)NC1CC1 do in these assays?
PAFAH1B2 FP inh: 12; PAFAH1B3 FP inh: 5; ARFGAP1 inhibitor: 10; ASAP1 GAP inh: -3; PAFAH2 inh: 2; pPAFAH FP inh: 0

How did Cc1nc(NC(=O)COC(=O)C2CC2C)c(Cl)cc1Cl (centres undefined) do in these assays?
PAFAH1B2 FP inh: 2; PAFAH1B3 FP inh: 8; ARFGAP1 inhibitor: 4; ASAP1 GAP inh: -3; PAFAH2 inh: 34*; pPAFAH FP inh: 19; PAFAH2 confirm: 26

How did Cc1ccc(NC(=O)COC(=O)c2cccnc2Cl)cc1S(=O)(=O)N1CCCCC1 do in these assays?
PAFAH1B2 FP inh: 5; PAFAH1B3 FP inh: 16; ARFGAP1 inhibitor: 3; ASAP1 GAP inh: 9; PAFAH2 inh: 53*; pPAFAH FP inh: 4; PAFAH2 confirm: 34*

What do the screens show for `CCOCCN1CCN(C2c3ccccc3CSc3ccccc32)CC1` (centres undefined)?
PAFAH1B2 FP inh: 7; PAFAH1B3 FP inh: 2; ARFGAP1 inhibitor: -2; ASAP1 GAP inh: -2; PAFAH2 inh: 8; pPAFAH FP inh: 0

Results for Cc1[nH]n(C(N)=S)c(=O)c1N=Nc1cccc([N+](=O)[O-])c1C ?
PAFAH1B2 FP inh: -1; PAFAH1B3 FP inh: -2; PAFAH2 inh: -4; pPAFAH FP inh: 14

What do the screens show for `COc1ccc(C(=O)c2ccsc2N)cc1`?
PAFAH1B2 FP inh: 11; PAFAH1B3 FP inh: 9; ARFGAP1 inhibitor: -4; ASAP1 GAP inh: 12; PAFAH2 inh: 30*; pPAFAH FP inh: 16; PAFAH2 confirm: 0

How did O=C1CCCCC1CCS(=O)(=O)NCc1ccccc1 (centres undefined) do in these assays?
ARFGAP1 inhibitor: -13; ASAP1 GAP inh: -6

How did Cc1noc(C)c1COc1ccc(C(=O)OCC(=O)Nc2ccc(S(N)(=O)=O)cc2)cc1 do in these assays?
PAFAH1B2 FP inh: 5; PAFAH1B3 FP inh: 5; ARFGAP1 inhibitor: 4; ASAP1 GAP inh: 13; PAFAH2 inh: -1; pPAFAH FP inh: 0

How did CC(=O)OCC(=O)C1(O)CCC2C3CCC4CC(O)CCC4(C)C3C(=O)CC21C (centres undefined) do in these assays?
ARFGAP1 inhibitor: -1; ASAP1 GAP inh: 2
